{"source": "ChEMBL document CHEMBL1144004", "about": "“Synthesis of (nor)tropeine (di)esters and allosteric modulation of glycine receptor binding” (Bioorg Med Chem, 2008)"}
{"species": "Rattus norvegicus", "assay": "Displacement of [3H]strychnine from Wistar rat glycine receptor in spinal cord membrane", "assay_type": "cell membranes", "method_in_brief": "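Male Wistar rat spinal cord crude synaptic membranes, washed in 50 mM Tris-HCl pH 7.4 and pre-spun in buffer with 200 mM KSCN. Binding in 50 mM Tris-HCl plus 200 mM KSCN with 3 nM [3H]strychnine, 0 °C for 35 min. Duplicate aliquots were vacuum-filtered on GF/B filters and counted by scintillation. Nonspecific binding was taken with 2 mM glycine. Displacement curves were fitted (Eq. 2) for K_A and α; 3–6 experiments.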", "units": {"K": "µM"}}
{"smiles": "CN1[C@@H]2CC[C@H]1C[C@H](OC(=O)c1ccc(C(=O)O[C@H]3C[C@H]4CC[C@@H](C3)N4C)cc1)C2", "K": 24.6}
{"smiles": "CN1[C@@H]2CCC[C@H]1C[C@H](OC(=O)/C=C/C(=O)O[C@@H]1C[C@H]3CCC[C@@H](C1)N3C)C2", "K": 20.8}
{"smiles": "O=C(O[C@@H]1C[C@@H]2N[C@H](C1)[C@@H]1O[C@@H]12)[C@H](CO)c1ccccc1", "K": 8}
{"smiles": "CN1[C@@H]2CC[C@H]1C[C@H](OC(=O)c1cccc(C(=O)O[C@H]3C[C@H]4CC[C@@H](C3)N4C)c1)C2", "K": 0.197}
{"smiles": "CCN1[C@@H]2CC[C@H]1C[C@@H](OC(=O)CCC(=O)O[C@H]1C[C@H]3CC[C@@H](C1)N3CC)C2", "K": "> 100"}
{"smiles": "CN1[C@@H]2CC[C@H]1C[C@H](OC(=O)c1ccc(Cl)nc1)C2", "K": 5.7}
{"smiles": "CN1[C@@H]2CC[C@H]1C[C@H](OC(=O)c1cccnc1)C2", "K": 2.2}
{"smiles": "O=C(O[C@H]1C[C@H]2CC[C@@H](C1)N2)C1c2ccccc2Oc2ccccc21", "K": 3.1}
{"smiles": "O=C(O[C@@H]1C[C@H]2CC[C@@H](C1)N2)c1cccnc1", "K": 0.082}
{"smiles": "O=C(OC1CC2CCC(C1)N2)c1c[nH]c2ccccc12", "note": "(stereo not drawn) [NORTROPISETRON]", "K": 0.017}
{"smiles": "CN1[C@@H]2CC[C@H]1C[C@@H](OC(=O)/C=C/C(=O)O[C@H]1C[C@H]3CC[C@@H](C1)N3C)C2", "K": 7.5}
{"biological_target": "not listed separately", "assay": "(§1) Displacement of [3H]strychnine from Wistar rat glycine receptor in spinal cord membrane in presence of 10 uM glycine", "assay_type": "cell membranes", "method_in_brief": "(§2)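 Rat spinal cord synaptic membrane [3H]strychnine (3 nM) binding in 50 mM Tris-HCl/200 mM KSCN, 0 °C, 35 min, with 10 μM glycine present during test-ligand displacement. Filtration on GF/B, scintillation counting. Nonspecific binding was defined by 2 mM glycine. IC50 and slope come from concentration-displacement curves; three experiments.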", "units": {"IC50": "nM"}}
{"smiles": "O=C(OC1CC2CCC(C1)N2)c1c[nH]c2ccccc12", "note": "(stereo not drawn) [NORTROPISETRON]", "IC50": 9.3}
{"species": "Rattus norvegicus", "assay": "as §1", "assay_type": "cell membranes", "method_in_brief": "as §2", "units": {"Activity": "%"}}
{"smiles": "O=C(OC1CC2CCC(C1)N2)c1c[nH]c2ccccc12", "note": "(stereo not drawn) [NORTROPISETRON]", "Activity": 60}
